Assay [1] has as its target T1, Adrenergic receptor alpha-1 (Rattus norvegicus, UniProt P15823+P23944+P43140).
T1 sequence (P15823 whole entry): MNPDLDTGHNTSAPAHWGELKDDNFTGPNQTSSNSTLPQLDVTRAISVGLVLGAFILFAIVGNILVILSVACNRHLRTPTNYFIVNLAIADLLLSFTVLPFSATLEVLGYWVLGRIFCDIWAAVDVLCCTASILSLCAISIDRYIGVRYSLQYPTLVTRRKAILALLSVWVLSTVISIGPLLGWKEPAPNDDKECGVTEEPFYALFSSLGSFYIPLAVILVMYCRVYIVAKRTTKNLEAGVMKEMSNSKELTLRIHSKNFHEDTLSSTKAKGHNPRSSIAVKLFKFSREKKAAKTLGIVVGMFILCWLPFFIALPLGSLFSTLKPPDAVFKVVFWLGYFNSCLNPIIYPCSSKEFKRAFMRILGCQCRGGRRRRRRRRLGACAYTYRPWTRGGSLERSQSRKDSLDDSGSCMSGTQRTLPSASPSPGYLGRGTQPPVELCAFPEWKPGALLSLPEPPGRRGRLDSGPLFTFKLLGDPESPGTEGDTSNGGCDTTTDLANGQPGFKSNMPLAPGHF
T1 sequence (P23944 whole entry): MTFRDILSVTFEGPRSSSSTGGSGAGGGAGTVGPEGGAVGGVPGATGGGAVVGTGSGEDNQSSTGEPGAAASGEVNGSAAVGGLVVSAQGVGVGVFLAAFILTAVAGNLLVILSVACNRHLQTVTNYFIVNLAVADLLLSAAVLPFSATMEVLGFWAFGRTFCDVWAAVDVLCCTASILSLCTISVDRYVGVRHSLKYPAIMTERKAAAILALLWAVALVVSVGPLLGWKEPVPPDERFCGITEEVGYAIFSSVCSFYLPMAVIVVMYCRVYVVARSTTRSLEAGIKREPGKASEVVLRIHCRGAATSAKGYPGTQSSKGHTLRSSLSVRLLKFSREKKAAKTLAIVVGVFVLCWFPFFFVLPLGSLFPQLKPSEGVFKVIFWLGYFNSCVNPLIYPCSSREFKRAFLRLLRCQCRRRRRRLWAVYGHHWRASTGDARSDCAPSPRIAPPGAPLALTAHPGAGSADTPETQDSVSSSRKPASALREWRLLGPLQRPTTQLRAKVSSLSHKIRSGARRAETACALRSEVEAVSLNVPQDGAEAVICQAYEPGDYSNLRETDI
T1 sequence (P43140 whole entry): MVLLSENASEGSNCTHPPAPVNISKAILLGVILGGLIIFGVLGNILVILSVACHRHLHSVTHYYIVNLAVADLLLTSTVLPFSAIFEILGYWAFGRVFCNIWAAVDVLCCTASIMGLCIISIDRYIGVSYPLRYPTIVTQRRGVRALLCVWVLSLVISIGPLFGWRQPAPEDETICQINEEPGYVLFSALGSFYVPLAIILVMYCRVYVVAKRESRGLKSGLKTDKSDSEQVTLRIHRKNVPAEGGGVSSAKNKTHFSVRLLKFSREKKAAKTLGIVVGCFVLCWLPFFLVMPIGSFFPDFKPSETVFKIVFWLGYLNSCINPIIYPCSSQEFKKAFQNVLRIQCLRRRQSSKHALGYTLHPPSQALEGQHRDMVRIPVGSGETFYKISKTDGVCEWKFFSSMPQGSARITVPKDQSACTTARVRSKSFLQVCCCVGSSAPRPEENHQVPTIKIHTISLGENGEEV
As to the kind of experiment: In vitro binding affinity against Alpha-1 adrenergic receptor using [3H]prazosin as radioligand. It is filed as protein assay.

Assay [2] has as its target Glutamate NMDA receptor. Nature of the assay: In vitro inhibition of glutamate induced neuronal death in primary cultures of rat hippocampal neurons. The assay is classed as functional, tissue-based, Hippocampus.
For assay [3], the species on record is Rattus norvegicus. Nature of the assay: Selectivity between protection against glutamate-induced neuronal damage and alpha 1 adrenergic affinity. An outline of the steps:
(§1)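 Selectivity index: ratio of α1 adrenergic affinity ([3H]prazosin binding IC50) to neuroprotection IC50 (inhibition of glutamate-induced death of primary rat hippocampal neurons).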

The species entered for assay [4] is Rattus norvegicus. Nature of the assay: Selectivity between protection against glutamate-induced neuronal damage and alpha 1 adrenergic affinity; Not significant. An outline of the steps: as §1
Assay [5] can be described thus: In vivo inhibition of NMDA-stimulated fos induction in mouse following i.p. administration. The assay is classed as functional. To be noted: ip. An outline of the steps:
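Male CF-1 mice (20–25 g), 12 h light/dark, 22 °C. Compound in 50% poly(ethylene glycol) given ip 30 min before NMDA 75 mg/kg ip (subseizure dose). After 1 h: pentobarbital, paraformaldehyde perfusion, two 50 μm hippocampal coronal sections per brain. Sheep anti-Fos (1:1500) immunostaining by avidin–biotin method, glucose oxidase substrate. ED50 calculated against vehicle-only and NMDA-only sections.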

Assay [6] deals with Rattus norvegicus. As to the kind of experiment: In vivo inhibition of haloperidol-induced catalepsy in rat following s.c. administration. The assay is classed as functional. The note with it: sc.

In ChEMBL document CHEMBL1128605, “(1S,2S)-1-(4-hydroxyphenyl)-2-(4-hydroxy-4-phenylpiperidino)-1-propanol: a potent new neuroprotectant which blocks N-methyl-D-aspartate responses” (J Med Chem, 1995) one finds IC50, Selectivity ratio and ED50 data, which are given here for 19 molecules.

Calls of active or inactive are those of the source. No cut-off for these calls is given here.

Turning to `C[C@@H]([C@@H](O)c1ccc(O)cc1)N1CCC(O)(CCc2ccccc2)CC1`, the IC50 in assay [1] was found to be 137 nM; in assay [2], 1.3 nM. Also, the Selectivity ratio in assay [3] stood at 105.
Consider `C[C@@H]([C@@H](O)c1ccc(O)cc1)N1CCC(O)(c2ccc(F)cc2)CC1`, for which the IC50 in assay [1] was determined as 2700 nM; in assay [2] it was 4 nM. Besides, in assay [3], the Selectivity ratio was found to be 675.
For the molecule `C[C@@H]([C@@H](O)c1ccc(O)cc1)N1CCC(O)(c2ccc(Cl)cc2)CC1`, the IC50 in assay [1] came out at 1480 nM; in assay [2], 2 nM. Also, in assay [3], the Selectivity ratio stood at 740.
On the same counts, the results for `Cc1ccc(C2(O)CCN([C@@H](C)[C@@H](O)c3ccc(O)cc3)CC2)cc1` are 2166 nM, 2.7 nM and 1080.
`C[C@@H]([C@@H](O)c1ccc(O)cc1)N1CCN(C(=O)c2ccccc2)CC1`: the IC50 in assay [1] and in assay [2] was greater than 10000 nM each time. Besides, in assay [4], the Selectivity ratio entry is “inactive”.
As for `Oc1ccc(C(O)CN2CCC(O)(Cc3ccccc3)CC2)cc1` (stereo not given), the IC50 was greater than 10000 nM in assay [1] and 63 nM in assay [2]. In assay [3], the Selectivity ratio is greater than 158.
In assay [1], `C[C@@H]([C@@H](O)c1ccc(O)cc1)N1CCC(O)(Cc2ccccc2)CC1` showed an IC50 greater than 10000 nM. Moreover, in assay [3], the Selectivity ratio is greater than 172.
In assay [1], `C[C@@H]([C@@H](O)c1ccc(O)cc1)N1CCC(O)(c2ccccc2)CC1` (stereo in doubt; 10) [TRAXOPRODIL] had an IC50 of 5700 nM.
With `C[C@@H]([C@@H](O)c1ccc(O)cc1)N1CCC(O)(CCCc2ccccc2)CC1`, the figures for the IC50 in assay [1] and in assay [2] were 2350 nM and 15.7 nM, respectively. The Selectivity ratio in assay [3] is 150.
On the same counts, the results for `CC[C@@H]([C@@H](O)c1ccc(O)cc1)N1CCC(O)(Cc2ccccc2)CC1` are greater than 10000 nM, 68 nM and greater than 147.
With `COC1(Cc2ccccc2)CCN([C@@H](C)[C@@H](O)c2ccc(O)cc2)CC1`, the IC50 in assay [2] was greater than 10000 nM. In assay [4], the Selectivity ratio result was “inactive”.
In the case of `C[C@@H]([C@@H](O)c1ccc(O)cc1)N1CCN(Cc2ccccc2)CC1`, the Selectivity ratio result in assay [4] was “inactive”.
`CCC[C@@H]([C@@H](O)c1ccc(O)cc1)N1CCC(O)(Cc2ccccc2)CC1`: the IC50 in assay [1] is greater than 10000 nM. The Selectivity ratio in assay [3] was 7.7.
The molecule `C[C@@H]([C@@H](O)c1ccc(O)cc1)N1CCC(O)(c2ccccc2)CC1` (stereo in doubt) [TRAXOPRODIL] had an IC50 in assay [1] of 19520 nM. Moreover, the ED50 in assay [5] turned out to be 1 mg/kg; in assay [6], 0.4 mg/kg.
For the molecule `C[C@@H]([C@@H](O)c1ccccc1)N1CCC(O)(c2ccccc2)CC1`, the values for the IC50 in assay [1] and in assay [2] were greater than 10000 nM and greater than 1000 nM, respectively. In addition, the Selectivity ratio entry in assay [4] is “inactive”.
On the same counts, the results for `C[C@@H]([C@@H](O)c1ccc(Cl)cc1)N1CCC(O)(c2ccccc2)CC1` are 3133 nM, greater than 1000 nM and “inactive”.
Regarding `C[C@@H]([C@@H](O)c1ccc(F)cc1)N1CCC(O)(c2ccccc2)CC1`, the IC50 is 6900 nM in assay [1] and greater than 1000 nM in assay [2]. In addition, in assay [4], the Selectivity ratio entry was “inactive”.
Turning to `C[C@H]([C@H](O)c1ccc(O)cc1)N1CCC(O)(c2ccccc2)CC1`, the IC50 in assay [1] is reported as 8450 nM. Besides, the ED50 in assay [5] came out at 5 mg/kg; in assay [6] it was 0.5 mg/kg.
Consider `C[C@@H]([C@@H](O)c1ccc(O)cc1)N1CCC(O)(CCCCc2ccccc2)CC1`, for which the IC50 in assay [1] was 2300 nM; in assay [2], 1000 nM. Further, in assay [3], the Selectivity ratio is 2.3.
